Measurements taken from ChEMBL document CHEMBL4325864, “Discovery of new potent protein arginine methyltransferase 5 (PRMT5) inhibitors by assembly of key pharmacophores from known inhibitors” (Bioorg Med Chem Lett, 2018).
Calls of active or inactive are those of the source. No cut-off for these calls is given here.

What was measured:
[1] = target: T1, PRMT5/MEP50 complex (Homo sapiens, UniProt O14744); experiment: Inhibition of recombinant human N-terminal FLAG-tagged PRMT5 (2 to end residues) /human N-terminal His-tagged MEP50 (2 to end residues) expressed in HEK293F cells pretreated for 15 mins followed by substrate and [3H]-SAM addition measured after 60 mins by scintillation proximity assay; assay type: cell-based
Summary of the method: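 PRMT5 enzymatic inhibition measured by radiometric scintillation proximity assay; IC50 determined.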

[2] = target: T2, Protein arginine N-methyltransferase 5 (Homo sapiens, UniProt O14744); experiment: Inhibition of full-length N-terminal FLAG-tagged PRMT5 (unknown origin) (1 to 637 residues) expressed in baculovirus infected Sf9 insect cells using histone H4 as peptide after 5 hrs in presence of [H3]AdoMet by scintillation proximity assay
[3] = target: Protein arginine N-methyltransferase 1 (Homo sapiens, UniProt Q99873); experiment: Inhibition of PRMT1 (unknown origin) pretreated for 15 mins followed by substrate and [3H]-SAM addition measured after 60 mins by scintillation proximity assay
Summary of the method: (§1)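 PRMT1 and PRMT4 enzyme-inhibition assays used to assess selectivity; IC50 values determined for each enzyme.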

[4] = target: T3, Histone-arginine methyltransferase CARM1 (Homo sapiens, UniProt Q86X55); experiment: Inhibition of PRMT4 (unknown origin) pretreated for 15 mins followed by substrate and [3H]-SAM addition measured after 60 mins by scintillation proximity assay; summary of the method: as §1
T3 sequence (Q86X55 whole entry): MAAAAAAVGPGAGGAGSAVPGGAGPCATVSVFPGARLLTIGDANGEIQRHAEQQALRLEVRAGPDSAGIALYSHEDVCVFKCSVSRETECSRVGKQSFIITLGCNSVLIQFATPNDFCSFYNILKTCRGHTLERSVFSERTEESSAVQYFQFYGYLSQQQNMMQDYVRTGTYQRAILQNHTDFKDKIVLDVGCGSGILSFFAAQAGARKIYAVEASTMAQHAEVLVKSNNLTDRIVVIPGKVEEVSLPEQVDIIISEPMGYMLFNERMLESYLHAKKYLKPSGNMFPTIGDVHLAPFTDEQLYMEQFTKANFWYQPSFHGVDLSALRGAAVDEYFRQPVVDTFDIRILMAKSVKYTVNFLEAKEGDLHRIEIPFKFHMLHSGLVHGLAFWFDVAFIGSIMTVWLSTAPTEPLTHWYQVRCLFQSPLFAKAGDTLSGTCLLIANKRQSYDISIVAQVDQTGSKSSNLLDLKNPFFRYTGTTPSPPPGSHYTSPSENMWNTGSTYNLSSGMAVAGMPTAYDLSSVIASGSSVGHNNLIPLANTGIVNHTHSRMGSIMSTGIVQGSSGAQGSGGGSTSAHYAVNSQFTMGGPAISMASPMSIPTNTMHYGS

[5] = target: T2, Protein arginine N-methyltransferase 5; experiment: (§2) Competitive inhibition of recombinant human N-terminal FLAG-tagged PRMT5 (2 to end residues) /human N-terminal His-tagged MEP50 (2 to end residues) expressed in HEK293F cells pretreated for 15 mins followed by varying peptide substrate and fixed [3H]-SAM addition measured after 60 mins by scintillation proximity assay; assay type: cell-based
Summary of the method: (§3)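 Mode of inhibition: IC50 values determined by radiometric scintillation proximity assay in the presence of various concentrations of peptide substrate and SAM; experiments performed in triplicate.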

[6] = system: MV4-11; experiment: Antiproliferative activity against human MV4-11 cells after 4 days by cell titer-glo luminescent cell viability assay; conditions: MV4-11, 96 h
[7] = system: Pfeiffer; experiment: Antiproliferative activity against human Pfeiffer cells after 4 days by cell titer-glo luminescent cell viability assay; conditions: 96 h
[8] = system: SUD4; experiment: Antiproliferative activity against human SU-DHL4 cells after 4 days by cell titer-glo luminescent cell viability assay; conditions: SU-DHL-4, 96 h
[9] = system: KARPAS-422; experiment: Antiproliferative activity against human KARPAS422 cells after 4 days by cell titer-glo luminescent cell viability assay; conditions: KARPAS-422, 96 h
[10] = target: T2, Protein arginine N-methyltransferase 5; experiment: Inhibition of PRMT5 in human KARPAS422 cells assessed as decrease in symmetric arginine dimethylation of SmD3 after 4 days by Western blot analysis; assay type: cell-based; conditions: in the assay text read “after 72 h” for “after 4 days”
Summary of the method: (§4)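 KARPAS-422 and SU-DHL-4 cells treated across a concentration range; symmetric arginine dimethylation of SmD3 detected by Western blot with symmetric dimethyl arginine (SDMA) antibody.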

[11] = target: T2, Protein arginine N-methyltransferase 5; experiment: Inhibition of PRMT5 in human SU-DHL4 cells assessed as decrease in symmetric arginine dimethylation of SmD3 after 4 days by Western blot analysis; assay type: cell-based; conditions: in the assay text read “after 72 hrs” for “after 4 days”; summary of the method: as §4
[12] = system: KARPAS-422; experiment: Induction of apoptosis in human KARPAS422 cells assessed as viable cells at 4 uM after 48 hrs by AnnexinV-FITC staining-based flow cytometric analysis (reference value: 91.3%); assay type: functional; conditions: KARPAS-422, 48 h, read-out: Activity
[13] = system: KARPAS-422; experiment: Induction of apoptosis in human KARPAS422 cells assessed as apoptotic cells at 4 uM after 48 hrs by AnnexinV-FITC staining-based flow cytometric analysis (reference value: 4.08%); assay type: functional
[14] = system: KARPAS-422; experiment: Induction of apoptosis in human KARPAS422 cells assessed as necrotic cells at 4 uM after 48 hrs by AnnexinV-FITC staining-based flow cytometric analysis (reference value: 3.20%); assay type: functional
[15] = system: KARPAS-422; experiment: Induction of apoptosis in human KARPAS422 cells assessed as viable cells at 8 uM after 48 hrs by AnnexinV-FITC staining-based flow cytometric analysis (reference value: 91.3%); assay type: functional; conditions: KARPAS-422, 48 h, read-out: Activity
[16] = system: KARPAS-422; experiment: Induction of apoptosis in human KARPAS422 cells assessed as apoptotic cells at 8 uM after 48 hrs by AnnexinV-FITC staining-based flow cytometric analysis (reference value: 4.08%); assay type: functional
[17] = system: KARPAS-422; experiment: Induction of apoptosis in human KARPAS422 cells assessed as necrotic cells at 8 uM after 48 hrs by AnnexinV-FITC staining-based flow cytometric analysis (reference value: 3.20%); assay type: functional
[18] = system: KARPAS-422; experiment: Induction of apoptosis in human KARPAS422 cells assessed as viable cells at 16 uM after 48 hrs by AnnexinV-FITC staining-based flow cytometric analysis (reference value: 91.3%); assay type: functional; conditions: KARPAS-422, 48 h, read-out: Activity
[19] = system: KARPAS-422; experiment: Induction of apoptosis in human KARPAS422 cells assessed as apoptotic cells at 16 uM after 48 hrs by AnnexinV-FITC staining-based flow cytometric analysis (reference value: 4.08%); assay type: functional
[20] = system: KARPAS-422; experiment: Induction of apoptosis in human KARPAS422 cells assessed as necrotic cells at 16 uM after 48 hrs by AnnexinV-FITC staining-based flow cytometric analysis (reference value: 3.20%); assay type: functional
[21] = system: KARPAS-422; experiment: Cell cycle arrest in human KARPAS422 cells assessed as accumulation of cells at G1 phase at 4 uM after 48 hrs by propidium iodide staining-based flow cytometric analysis (reference value: 39.56%); assay type: functional
[22] = system: KARPAS-422; experiment: Cell cycle arrest in human KARPAS422 cells assessed as accumulation of cells at G1 phase at 8 uM after 48 hrs by propidium iodide staining-based flow cytometric analysis (reference value: 39.56%); assay type: functional
[23] = system: KARPAS-422; experiment: Cell cycle arrest in human KARPAS422 cells assessed as accumulation of cells at G1 phase at 16 uM after 48 hrs by propidium iodide staining-based flow cytometric analysis (reference value: 39.56%); assay type: functional
[24] = system: KARPAS-422; experiment: Cell cycle arrest in human KARPAS422 cells assessed as accumulation of cells at G1 phase after 48 hrs by propidium iodide staining-based flow cytometric analysis; assay type: functional
[25] = system: KARPAS-422; experiment: Induction of apoptosis in human KARPAS422 cells after 48 hrs by AnnexinV-FITC staining-based flow cytometric analysis; assay type: functional, cell-based
[26] = target: T1, PRMT5/MEP50 complex; experiment: Binding affinity to PRMT5 (unknown origin)/MEP50 (unknown origin) by SPR assay; assay type: protein-complex assay
Summary of the method: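 Direct binding to PRMT5 measured by surface plasmon resonance; equilibrium dissociation constant (KD) derived.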

[27] = target: T2, Protein arginine N-methyltransferase 5; experiment: as §2, with “Non-competitive” for “Competitive”, “fixed” for “varying”, “varying” for “fixed”; assay type: cell-based; summary of the method: as §3
[28] = system: KARPAS-422; experiment: Cell cycle arrest in human KARPAS422 cells assessed as accumulation of cells at S phase at 4 uM after 48 hrs by propidium iodide staining-based flow cytometric analysis (reference value: 47.8%); assay type: functional
[29] = system: KARPAS-422; experiment: Cell cycle arrest in human KARPAS422 cells assessed as accumulation of cells at S phase at 8 uM after 48 hrs by propidium iodide staining-based flow cytometric analysis (reference value: 47.8%); assay type: functional
[30] = system: KARPAS-422; experiment: Cell cycle arrest in human KARPAS422 cells assessed as accumulation of cells at S phase at 16 uM after 48 hrs by propidium iodide staining-based flow cytometric analysis (reference value: 47.8%); assay type: functional
[31] = system: KARPAS-422; experiment: Cell cycle arrest in human KARPAS422 cells assessed as accumulation of cells at G2/M phase at 4 uM after 48 hrs by propidium iodide staining-based flow cytometric analysis (reference value: 12.64%); assay type: functional
[32] = system: KARPAS-422; experiment: Cell cycle arrest in human KARPAS422 cells assessed as accumulation of cells at G2/M phase at 8 uM after 48 hrs by propidium iodide staining-based flow cytometric analysis (reference value: 12.64%); assay type: functional
[33] = system: KARPAS-422; experiment: Cell cycle arrest in human KARPAS422 cells assessed as accumulation of cells at G2/M phase at 16 uM after 48 hrs by propidium iodide staining-based flow cytometric analysis (reference value: 12.64%); assay type: functional

T1 sequence (O14744 whole entry): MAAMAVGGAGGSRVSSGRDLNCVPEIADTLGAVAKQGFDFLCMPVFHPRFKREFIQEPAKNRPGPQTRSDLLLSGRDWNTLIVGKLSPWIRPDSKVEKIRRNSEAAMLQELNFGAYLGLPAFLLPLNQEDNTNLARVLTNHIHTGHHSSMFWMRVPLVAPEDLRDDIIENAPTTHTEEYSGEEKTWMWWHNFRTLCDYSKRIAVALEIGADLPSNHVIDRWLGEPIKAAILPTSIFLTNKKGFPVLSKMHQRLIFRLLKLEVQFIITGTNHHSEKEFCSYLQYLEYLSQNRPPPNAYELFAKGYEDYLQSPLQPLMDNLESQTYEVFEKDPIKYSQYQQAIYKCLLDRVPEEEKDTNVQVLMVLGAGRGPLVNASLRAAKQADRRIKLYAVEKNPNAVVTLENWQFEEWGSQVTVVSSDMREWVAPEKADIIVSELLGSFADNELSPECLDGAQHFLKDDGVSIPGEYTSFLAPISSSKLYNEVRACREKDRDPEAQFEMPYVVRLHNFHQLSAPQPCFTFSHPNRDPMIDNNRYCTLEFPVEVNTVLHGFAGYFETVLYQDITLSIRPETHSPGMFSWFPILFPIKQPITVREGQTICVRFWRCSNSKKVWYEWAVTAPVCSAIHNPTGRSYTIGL
T1 sequence (Q9BQA1 whole entry, further chain): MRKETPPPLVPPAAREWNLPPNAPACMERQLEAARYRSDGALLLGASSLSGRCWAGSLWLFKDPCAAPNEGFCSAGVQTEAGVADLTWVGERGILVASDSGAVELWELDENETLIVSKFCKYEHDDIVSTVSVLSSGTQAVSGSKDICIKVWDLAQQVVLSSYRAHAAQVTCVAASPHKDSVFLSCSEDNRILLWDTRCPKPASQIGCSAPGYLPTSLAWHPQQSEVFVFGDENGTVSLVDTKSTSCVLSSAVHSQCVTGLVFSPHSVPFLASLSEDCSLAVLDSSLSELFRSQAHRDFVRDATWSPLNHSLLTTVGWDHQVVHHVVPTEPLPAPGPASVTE
T2 sequence (O14744 whole entry, the tested form may be a part): as the sequence (O14744 whole entry) above
Chain of Protein arginine N-methyltransferase 1 (Q99873 whole entry): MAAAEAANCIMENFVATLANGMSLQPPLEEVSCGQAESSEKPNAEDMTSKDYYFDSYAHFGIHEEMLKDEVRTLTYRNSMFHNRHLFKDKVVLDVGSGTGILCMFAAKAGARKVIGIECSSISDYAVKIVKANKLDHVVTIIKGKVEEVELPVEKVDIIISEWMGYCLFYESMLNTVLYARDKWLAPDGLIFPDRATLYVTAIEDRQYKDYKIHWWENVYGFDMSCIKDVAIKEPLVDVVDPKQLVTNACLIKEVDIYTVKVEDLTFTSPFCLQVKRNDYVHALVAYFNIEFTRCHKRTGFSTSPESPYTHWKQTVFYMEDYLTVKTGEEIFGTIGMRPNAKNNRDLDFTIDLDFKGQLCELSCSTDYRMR

COC(=O)c1ccccc1NC(=O)CN1CCc2ccccc2C1
IC50 [1]: 60 µM

O=C(CCN1CCc2ccccc2C1)Nc1cccc2ccccc12
IC50 [1]: > 100 µM

Nc1ncnc2c1ncn2[C@@H]1O/C(=C\[C@@H](N)CC[C@H](N)C(=O)O)[C@@H](O)[C@H]1O
IC50 [2]: 0.035 µM

O=C(CCN1CCc2ccccc2C1)Nc1ccccc1
IC50 [1]: > 100 µM

O=C(CCN1CCc2ccccc2C1)Nc1cccc(OC(F)(F)F)c1
IC50 [1]: 63 µM

N#Cc1ccccc1NC(=O)CCN1CCc2ccccc2C1
IC50 [1]: 25.6 µM

O=C(CCN1CCc2ccccc2C1)Nc1cccc(Cl)c1
IC50 [1]: 42.1 µM

COC(=O)c1ccccc1NC(=O)CCCN1CCc2ccccc2C1
IC50 [1]: 87.9 µM

O=C(CCN1CCc2ccccc2C1)Nc1cccc(Br)c1
IC50 [1]: 18.1 µM

Cc1cccc(NC(=O)CCN2CCc3ccccc3C2)c1
IC50 [1]: > 100 µM

Cc1cc([N+](=O)[O-])ccc1NC(=O)CCN1CCc2ccccc2C1
IC50 [1]: > 100 µM

N#Cc1c(Br)cccc1NC(=O)CCN1CCc2ccccc2C1
IC50 [1]: 2.71 µM
IC50 [3]: > 200 µM
IC50 [4]: > 200 µM
inhibition [5]: Active
IC50 [6]: 12.5 µM
IC50 [7]: 11.1 µM
IC50 [8]: 16.4 µM
IC50 [9]: 9.1 µM
inhibition [10]: Dose-dependent effect
inhibition [11]: inactive
viability at 4 µM [12]: 90.5%
Activity [13]: 4.66%
Activity [14]: 2.35%
viability at 8 µM [15]: 88.1%
Activity [16]: 7.89%
Activity [17]: 2.93%
viability at 16 µM [18]: 66.3%
Activity [19]: 23.1%
Activity [20]: 8.76%
Activity [21]: 44.75%
Activity [22]: 50.53%
Activity [23]: 54.34%
Activity [24]: Dose-dependent effect
Activity [25]: Dose-dependent effect
Kd [26]: 10.8 µM
inhibition [27]: Active
Activity [28]: 41.52%
Activity [29]: 37.72%
Activity [30]: 36.18%
Activity [31]: 13.73%
Activity [32]: 11.75%
Activity [33]: 9.48%

COC(=O)c1cc(F)c(F)cc1NC(=O)CCN1CCc2ccccc2C1
IC50 [1]: > 100 µM

COC(=O)c1ccccc1NC(=O)CCN1CCc2ccccc2C1
IC50 [1]: 31.6 µM
